Assay results taken from ChEMBL document CHEMBL3808334, “Synthesis and in vitro evaluation of novel triazine analogues as anticancer agents and their interaction studies with bovine serum albumin” (Eur J Med Chem, 2016).

Key:
SN12C = test: Growth inhibition of human SN12C cells assessed as cell growth at 10^-4 M incubated for 48 hrs by sulforhodamine B assay; format: functional; details: read-out: Activity
NCI-H23 = test: Growth inhibition of human NCI-H23 cells incubated for 48 hrs by sulforhodamine B assay; format: functional; details: NCI-H23, 48 h
Procedure, shortened: (§1)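 Cells were plated at 5,000–40,000 per well according to doubling time and preincubated 24 h at 37 °C in 5% CO2; time-zero plates were then TCA-fixed. Five concentrations (10-fold or ½-log dilutions, DMSO stock) were incubated 48 h. Cells were TCA-fixed, stained with 0.4% SRB and read at 515 nm. GI50 was taken where [(Ti−Tz)/(C−Tz)]×100 = 50.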

MCF7 [1] = test: Growth inhibition of human MCF7 cells incubated for 48 hrs by sulforhodamine B assay; format: functional; details: MCF7, 48 h; procedure, shortened: as §1
[2] = Growth inhibition of human RXF393 cells assessed as cell growth at 10^-8 M incubated for 48 hrs by sulforhodamine B assay; format: functional; details: RXF 393, 48 h, read-out: Activity
[3] = Growth inhibition of human DU145 cells assessed as cell growth at 10^-8 M incubated for 48 hrs by sulforhodamine B assay; format: functional; details: DU-145, 48 h, read-out: Activity
Procedure, shortened: (§2)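 Cells seeded at 5,000–40,000/well according to doubling time and preincubated 24 h at 37 °C, 5% CO2. Time-zero plates were TCA-fixed. DMSO concentrate was diluted in medium with 50 µg/ml gentamicin to give five concentrations (10-fold or ½ log steps), then exposed 48 h. Cells were TCA-fixed, stained with 0.4% SRB and read at 515 nm. Percent growth was taken against time-zero and control; GI50, TGI and LC50 derived.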

[4] = Growth inhibition of human HL-60(TB) cells assessed as cell growth at 10^-7 M incubated for 48 hrs by sulforhodamine B assay; format: functional; details: HL-60, 48 h, read-out: Activity
Procedure, shortened: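 Cells plated at 5,000–40,000/well according to doubling time and preincubated 24 h at 37 °C, 5% CO₂, with time-zero plates TCA-fixed. Drugs were kept as DMSO concentrates at 400× the top concentration and diluted in medium with 50 µg/ml gentamicin. Five 10-fold or ½-log dilutions were run for 48 h, followed by SRB staining and A515. Percent growth = (Ti−Tz)/(C−Tz)×100, or (Ti−Tz)/Tz×100 when Ti<Tz.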

[5] = Growth inhibition of human HCT116 cells assessed as cell growth at 10^-7 M incubated for 48 hrs by sulforhodamine B assay; format: functional; details: HCT-116, 48 h, read-out: Activity; procedure, shortened: as §2
U-251 = test: Growth inhibition of human U251 cells assessed as cell growth at 10^-7 M incubated for 48 hrs by sulforhodamine B assay; format: functional; details: U-251, 48 h, read-out: Activity
[6] = Growth inhibition of human SNB19 cells assessed as cell growth at 10^-4 M incubated for 48 hrs by sulforhodamine B assay; format: functional; details: SNB-19, 48 h, read-out: Activity
Malme-3M = test: Growth inhibition of human MALME-3M cells assessed as cell growth at 10 uM incubated for 48 hrs by sulforhodamine B assay; format: functional; details: read-out: Activity
[7] = Growth inhibition of human UACC62 cells assessed as cell growth at 10^-7 M incubated for 48 hrs by sulforhodamine B assay; format: functional; details: UACC-62, 48 h, read-out: Activity
[8] = Growth inhibition of human OVCAR8 cells assessed as cell growth at 10^-7 M incubated for 48 hrs by sulforhodamine B assay; format: functional; details: OVCAR-8, 48 h, read-out: Activity
MCF7 [9] = test: Growth inhibition of human MCF7 cells assessed as cell growth at 10 uM incubated for 48 hrs by sulforhodamine B assay; format: functional; details: MCF7, 48 h, read-out: Activity
NCI/ADR-RES = test: Growth inhibition of human NCI/ADR-RES cells assessed as cell growth at 10^-6 M incubated for 48 hrs by sulforhodamine B assay; format: functional; details: read-out: Activity
A498 = test: Growth inhibition of human A498 cells assessed as cell growth at 10^-6 M incubated for 48 hrs by sulforhodamine B assay; format: functional; details: A498, 48 h, read-out: Activity
Procedure, shortened: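 Five-dose assay: five concentrations from 10-fold or ½-log serial dilutions. Cells are plated at 5,000–40,000 per well according to doubling time, grown 24 h, then exposed 48 h at 37 °C, 5% CO₂. Fixed with cold 50% TCA (final addition) for 60 min at 4 °C and stained with 0.4% SRB in 1% acetic acid. Bound dye is solubilized in 10 mM Tris base and read at 515 nm. GI₅₀ is where [(Ti−Tz)/(C−Tz)]×100 = 50, with a time-zero plate as Tz.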

NCI-H522 = test: Growth inhibition of human NCI-H522 cells assessed as cell growth at 10^-5 M incubated for 48 hrs by sulforhodamine B assay; format: functional; details: NCI-H522, 48 h, read-out: Activity
[10] = Growth inhibition of human SF268 cells assessed as cell growth at 10^-5 M incubated for 48 hrs by sulforhodamine B assay; format: functional; details: SF-268, 48 h, read-out: Activity
[11] = Growth inhibition of human SF295 cells assessed as cell growth at 10^-5 M incubated for 48 hrs by sulforhodamine B assay; format: functional; details: SF-295, 48 h, read-out: Activity
[12] = Growth inhibition of human HL-60(TB) cells assessed as cell growth at 10 uM incubated for 48 hrs by sulforhodamine B assay; format: functional; details: HL-60, 48 h, read-out: Activity
NCI-H322M = test: Growth inhibition of human NCI-H322M cells assessed as cell growth at 10 uM incubated for 48 hrs by sulforhodamine B assay; format: functional; details: read-out: Activity
NCI-H460 = test: Growth inhibition of human NCI-H460 cells assessed as cell growth at 10 uM incubated for 48 hrs by sulforhodamine B assay; format: functional; details: NCI-H460, 48 h, read-out: Activity
HT-29 = test: Growth inhibition of human HT-29 cells assessed as cell growth at 10 uM incubated for 48 hrs by sulforhodamine B assay; format: functional; details: HT-29, 48 h, read-out: Activity
Albumin = Albumin (Bos taurus, UniProt P02769); test: Binding affinity to bovine serum albumin assessed as binding constant in emission spectra by Benesie-Hildebrand plot analysis; format: ADME; details: cattle, isolated protein
Procedure, shortened: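 BSA, 10 µM, in 0.1 M phosphate buffer pH 7.4, titrated with compound (0–20 µM per the figure; diluted from 10⁻³ mol L⁻¹ DMSO stocks). Run at 300 K in a 1 cm quartz cell. UV spectra taken 200–800 nm after 5 min equilibration; fluorescence excited at 280 nm, emission 351 nm, slit 10 nm. K is the intercept/slope ratio of a linear fit of 1/(A₀−A) or 1/(F₀−F) vs 1/[compound].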

[13] = Growth inhibition of human ovarian cancer cells incubated for 48 hrs by sulforhodamine B assay; format: functional; details: Cancer cell lines; for CC50: read-out: LC50 (the source's name)
[14] = read-out: LC50 (the source's name)
[15] = read-out: pLC50 (the source's name) (converted)

Albumin, sequence (P02769 whole entry): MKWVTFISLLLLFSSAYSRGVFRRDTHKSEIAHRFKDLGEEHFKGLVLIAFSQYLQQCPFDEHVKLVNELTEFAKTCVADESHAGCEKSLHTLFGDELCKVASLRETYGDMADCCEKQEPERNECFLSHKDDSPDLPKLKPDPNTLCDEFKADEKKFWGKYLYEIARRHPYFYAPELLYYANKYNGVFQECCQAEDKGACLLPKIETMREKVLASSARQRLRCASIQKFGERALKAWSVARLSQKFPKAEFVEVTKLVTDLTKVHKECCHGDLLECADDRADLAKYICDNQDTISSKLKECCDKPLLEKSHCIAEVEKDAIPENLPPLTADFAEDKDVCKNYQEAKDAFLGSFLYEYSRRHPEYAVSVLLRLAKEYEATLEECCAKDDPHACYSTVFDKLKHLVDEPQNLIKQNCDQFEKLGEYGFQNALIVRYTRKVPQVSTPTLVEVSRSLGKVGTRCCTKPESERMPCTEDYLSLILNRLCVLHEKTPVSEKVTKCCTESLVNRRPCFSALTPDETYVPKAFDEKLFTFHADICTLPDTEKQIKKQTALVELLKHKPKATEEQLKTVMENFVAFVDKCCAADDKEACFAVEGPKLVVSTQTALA

| Structure (SMILES) | growth at 100 µM (SN12C) [%] | GI50 (NCI-H23; read-out: GI50) [µM] | CC50 (NCI-H23; [14]) [µM] | TGI (NCI-H23; read-out: TGI) [µM] | GI50 (NCI-H23; read-out: pGI50 (converted)) [µM] | CC50 (NCI-H23; [15]) [µM] | TGI (NCI-H23; read-out: pTGI (converted)) [µM] | GI50 (MCF7 [1]; read-out: GI50) [µM] | CC50 (MCF7 [1]; [14]) [µM] | TGI (MCF7 [1]; read-out: TGI) [µM] | GI50 (MCF7 [1]; read-out: pGI50 (converted)) [µM] | CC50 (MCF7 [1]; [15]) [µM] | TGI (MCF7 [1]; read-out: pTGI (converted)) [µM] | growth at 0.01 µM [2] [%] | growth at 0.01 µM [3] [%] | growth at 0.1 µM [4] [%] | growth at 0.1 µM [5] [%] | growth at 0.1 µM (U-251) [%] | growth at 100 µM [6] [%] | growth at 10 µM (Malme-3M) [%] | other results |
| --- | --- | --- | --- | --- | --- | --- | --- | --- | --- | --- | --- | --- | --- | --- | --- | --- | --- | --- | --- | --- | --- |
| c1ccc(-c2nc(Nc3ccc(-c4nc5ccccc5[nH]4)cc3)nc(N3CCOCC3)n2)cc1 | -59 | 2.07 | 68.7 | 4.78 | 2.09 | 69.2 | 4.79 | 0.877 | 8.56 | 2.85 | 0.871 | 8.51 | 2.82 | 97 | 99 | 26 | 100 | 110 | -48 | -77.3 | growth at 0.1 µM [7]: 97%; growth at 0.1 µM [8]: 104%; growth at 10 µM (MCF7 [9]): -76.2%; growth at 1 µM (NCI/ADR-RES): 81%; growth at 1 µM (A498): 55%; growth at 10 µM (NCI-H522): -75%; growth at 10 µM [10]: -83%; growth at 10 µM [11]: -76%; growth at 10 µM [12]: -32.7%; growth at 10 µM (NCI-H322M): -0.47%; growth at 10 µM (NCI-H460): -67.2%; growth at 10 µM (HT-29): -59.9%; K (Albumin): 3.2 ×10⁴ /M; GI50 [13]: 1.85 µM; TGI [13]: 3.88 µM; CC50 [13]: 6.84 µM |
| Fc1ccc(-c2nc(Nc3ccc(-c4nc5ccccc5[nH]4)cc3)nc(N3CCOCC3)n2)cc1 | -21 | 2.57 | > 100 | 9.9 | 2.57 | > 100 | 10 | 2.59 | > 100 | > 100 | 2.57 | > 100 | > 100 | 102 | 101 | 79 | 94 | 102 | 4 | -65.7 | growth at 0.1 µM [7]: 91%; growth at 0.1 µM [8]: 104%; growth at 10 µM (MCF7 [9]): -44.3%; growth at 1 µM (NCI/ADR-RES): 90%; growth at 1 µM (A498): 74%; growth at 10 µM (NCI-H522): -30%; growth at 10 µM [10]: 3%; growth at 10 µM [11]: -35%; growth at 10 µM [12]: -46%; growth at 10 µM (NCI-H322M): 27%; growth at 10 µM (NCI-H460): 0.13%; growth at 10 µM (HT-29): -23.1%; K (Albumin): 7.9 ×10⁴ /M; GI50 [13]: 2.74 µM; TGI [13]: 11.5 µM; CC50 [13]: > 100 µM |
